From PubChem
This is one part of a sample in which hits are shown more often than they occur.
H69AR growth 86K = growth inhibitors of human H69AR lung tumor cells; H69AR lung tumor viability, ATP luminescence, 72 h; stronger effect = lower value; viability, % at 10 µM; actives 6% (n = 85,000); AID 598;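 active = viability at or below 40%; inactive = viability above 40%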;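 also: multidrug resistant small cell line overexpressing MRP-1 efflux transporter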
bCat KO growth = beta-catenin-lacking colon tumor cell growth suppression; HCT116 beta-catenin knockout viability, CellTiter-Glo, 60 h; stronger effect = lower value; viability, % at 10 µM; actives 1.5% (n = 140,000);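 active = viability at or under a set limit, the compound median less 4 SD, cut at about 6% in these data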
Lung fibro prol = blocks proliferation of human lung fibroblasts; LL 47 human lung fibroblast viability, ATP luminescence; stronger effect = lower value; actives 1.1% (n = 85,000); viability, % at 10 µM;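 active = viability at or below 50% in the single dose screen; inactive = viability above 50%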;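 also: compound exposure lasted 72 h before the ATP readout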
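Signal: luminescent ATP detection, CellTiter-Glo; assay system: LL 47 human lung fibroblasts; input: 1,150 cells/well; incubation: overnight cell rest, 72 h compound treatment at 37 °C; measure: % viability versus median cells-only luminescence; medium: IMEM growth medium with 15% fetal bovine serum; dosing: compound addition at 0.1% DMSO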
HCT116 PTEN-null = growth suppressors of cells with PTEN tumor suppressor deletion | HCT116 PTEN-null viability, CellTiter-Glo, 60 h; stronger effect = lower value | viability, % at 10 µM | actives 1.2% (n = 140,000) | AID 827;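 active = viability at or below a set limit, 4 SD under the median of all tested compounds, cut at about 3.7% in these data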;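 also: PTEN knockout HCT116 line with beta catenin targeted HCT116 as companion control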
HUVEC inhibit = inhibitors of human endothelial cell proliferation. HUVEC proliferation, CellTiter-Glo luminescence, 72 h; stronger effect = lower value. viability, % at 10 µM (by protocol). actives 1.1% (n = 86,000);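 active = viability at or below 30%; inactive = viability above 30%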
Phagocytosis inh = blocks phagocytosis by macrophages | actives 0.07% (n = 110,000) | inhibition, % at 5 µM | J774A.1 macrophage IgG-bead phagocytosis, imaging;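 active = inhibition above the mean of the plate negative controls plus 5 SD, cut at about 13% in these data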;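 also: phagocytic index as fraction of beads internalized from green versus red external bead signal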
Each line names hits and unclear results; the compound was inactive in the other large screens.

CCCC(=O)Nc1nc2ccc(NC(=O)c3ccc(Br)o3)cc2s1	none
C/C(=N\NC(=O)CCCNc1ccc(C)cc1)c1ccccn1	bCat KO growth 5.8 (no result: H69AR growth 86K, Lung fibro prol, HUVEC inhibit)
Cc1ccc(C(=O)CSc2nnc(-c3cccnc3)n2N)cc1	H69AR growth 86K 27
CCc1nnc(NC(=O)CSc2ncc(-c3ccccc3)n2CC)s1	none
O=C(COC(=O)C1CC2C=CC1C2)NCc1ccccc1Cl (centres undefined)	none (no result: H69AR growth 86K, Lung fibro prol, HUVEC inhibit)
Cc1ccc(-c2cnn(-c3cccc([N+](=O)[O-])c3)c2N)cc1	none (no result: H69AR growth 86K, Lung fibro prol, HUVEC inhibit, Phagocytosis inh)
Cc1cc(NC(=O)c2ccc3c(c2)C(=O)N(C2CCCCC2)C3=O)no1	H69AR growth 86K 27
Cc1cccc(C(=O)NCCN2CCOCC2)c1[N+](=O)[O-]	none (no result: H69AR growth 86K, Lung fibro prol, HUVEC inhibit)
Cn1c(=O)[nH]c(=O)c2c1nc(Br)n2Cc1ccccc1Cl	H69AR growth 86K 27.1
c1coc(CN(Cc2ccco2)c2ncnc3c2oc2ccccc23)c1	H69AR growth 86K 22 (no result: Phagocytosis inh)
CC(=O)Nc1ccc(N(CC(O)Cn2c3ccccc3c3ccccc32)S(=O)(=O)c2ccc(C)cc2)cc1 (centres undefined)	none (no result: H69AR growth 86K, Lung fibro prol, HUVEC inhibit)
O=C(CCN1CCN(c2ccccc2F)CC1)c1ccc(Br)cc1	H69AR growth 86K 7.7
C=CCn1c(O)c(N=NC(=S)Nc2ccc(OC)cc2)c2ccccc21	H69AR growth 86K 35
COC(=O)c1sc(-c2ccccc2)cc1NC(=O)c1ccc(OC)cc1	bCat KO growth 3.1 (no result: H69AR growth 86K, Lung fibro prol, HUVEC inhibit)
Cc1cccc(NC(=S)N/N=C2\CC(C)(C)Oc3ccc(O)cc32)c1	bCat KO growth 3.9, HCT116 PTEN-null 3.8 (no result: H69AR growth 86K, Lung fibro prol, HUVEC inhibit)
CCn1nc(C(=O)N[C@@H](CCSC)c2nc3ccccc3[nH]2)c2ccccc2c1=O	none
COc1ccc(-c2oc3ncnc(NCCN4CCOCC4)c3c2-c2ccc(OC)cc2)cc1	H69AR growth 86K 18
Cc1cc(C)n(CC(=O)N/N=C/c2cccc([N+](=O)[O-])c2)n1	none (no result: H69AR growth 86K, Lung fibro prol, HUVEC inhibit)
N=c1n(Cc2ccccc2)c2ccccc2n1CC(O)c1ccccc1 (centres undefined)	H69AR growth 86K 38
CN1CCN(c2ccc(Cl)cc2NC(=O)c2ccc(S(=O)(=O)N3CCCCCC3)cc2)CC1	H69AR growth 86K 2.5
Cc1nn(-c2ccccc2)c(OC(=O)c2cccs2)c1S(=O)(=O)c1ccc([N+](=O)[O-])cc1	H69AR growth 86K 7.9
COc1ccc(C(=O)C(CN2CCOCC2)c2ccccc2)cc1 (centres undefined)	H69AR growth 86K 0.5, bCat KO growth 3.4, Lung fibro prol 11, HCT116 PTEN-null 1.6
CCN=C(NCC)SC1CC(=O)N(c2cccc(OCC)c2)C1=O (centres undefined)	none
O=C1OCc2cc(NC(=O)C3COc4ccccc4O3)ccc21 (centres undefined)	none (no result: Phagocytosis inh)
Cc1ccc(-c2nnc(SCC(=O)Nc3ccc(S(=O)(=O)N4CCCCCC4)cc3)o2)cc1	H69AR growth 86K 8.8
CC(C)NC(=O)CSc1nnc(-c2ccncc2)n1-c1ccccc1	none (no result: H69AR growth 86K, Lung fibro prol, HUVEC inhibit)
COc1cccc2cc(C(=O)OC3CCN(C)CC3)c(=O)oc12	none
COC(=O)COc1ccc(S(=O)(=O)Nc2ccc3c(c2)OCO3)cc1Cl	Lung fibro prol 44, HUVEC inhibit 2.3
O=C(Nc1ccccc1F)c1ccc(OCc2ccccc2)cc1	none (no result: H69AR growth 86K, Lung fibro prol, HUVEC inhibit)
O=[N+]([O-])c1cc(/C=N/Nc2nc3ccccc3[nH]2)c(O)cc1O	bCat KO growth 5.2 (no result: H69AR growth 86K, Lung fibro prol, HUVEC inhibit)
COc1ccc2ccccc2c1C(=O)/C=C\c1ccoc1	none (no result: H69AR growth 86K, Lung fibro prol, HUVEC inhibit)
O=C(O)C1C2C=CC(C2)C1C(=O)Nc1ccc(C(=O)N2CCCCC2)cc1 (centres undefined)	none
O=C(OCC(=O)N1CCC(Cc2ccccc2)CC1)c1ccc[nH]c1=O	none (no result: H69AR growth 86K, Lung fibro prol, HUVEC inhibit, Phagocytosis inh)
c1ccc(-c2oc3ncnc(NCCCN4CCOCC4)c3c2-c2ccccc2)cc1	H69AR growth 86K 3.1
Cc1ccc(S(=O)(=O)NCC2CCC(C(=O)O)CC2)cc1 (centres undefined)	none (no result: Phagocytosis inh)
O=C(O)/C=C/C(=O)Nc1ccccc1C(=O)Nc1ccccc1	none
CCOc1ccc(N(CC(=O)NC2CCCCC2)C(=O)CSc2nnc(COc3ccccc3)o2)cc1	H69AR growth 86K 36 (no result: Phagocytosis inh)
O=C(c1c(F)c(F)c(F)c(F)c1F)N1CCN(c2cccc(C(F)(F)F)c2)CC1	H69AR growth 86K 28.9
Nc1nnc(SCC(=O)NN2C(=O)NC3(CCCCC3)C2=O)s1	none (no result: H69AR growth 86K, Lung fibro prol, HUVEC inhibit)
CCCCCCn1c(C)nc2c(c1=O)c1nc3ccccc3nc1n2/N=C/c1ccco1	H69AR growth 86K 3.8, HUVEC inhibit 17.8
CN(C)S(=O)(=O)c1cccc(NC(=O)COC(=O)c2cccc(S(=O)(=O)N3CCc4ccccc4C3)c2)c1	bCat KO growth 0.7, HCT116 PTEN-null 0.2 (no result: H69AR growth 86K, Lung fibro prol, HUVEC inhibit)
O=C(N/N=C\c1c(O)ccc2ccccc12)c1ccc(Cn2cccn2)o1	bCat KO growth 5.6 (no result: H69AR growth 86K, Lung fibro prol, HUVEC inhibit)
Cc1cc(NC(=O)c2ccc3c(c2)C(=O)N(CCC(C)C)C3=O)no1	H69AR growth 86K 40
COCC(C)NC(=O)NC1(C(F)(F)F)Oc2ccc(Cl)cc2O1 (centres undefined)	H69AR growth 86K 22.8
CC(C)SC1=NC(C)(C)C=C(/C=C/c2ccc(Cl)cc2Cl)N1	H69AR growth 86K 34, HUVEC inhibit 26
COc1cccc(C(=O)Nc2ccccc2N2CCCC2)c1	none (no result: Phagocytosis inh)
CCOc1cc2nc(-c3ccc(OC)c(OC)c3)nc(NCCCN3CCOCC3)c2cc1OC	H69AR growth 86K 18
CC(C)c1nnc(NC(=O)CC(=O)Nc2ccccc2C(=O)O)s1	none
CCOc1ccccc1N1CCN(c2nc(N)c(C#N)c(CC#N)c2C#N)CC1	H69AR growth 86K 20.1
Cc1cc2nnc(SCC(=O)NCc3cccs3)n2c(N)n1	none
COc1ccc(C2C(C(=O)c3ccccc3)=C(C)Nc3nc4ccccc4n32)c(OC)c1 (centres undefined)	none (no result: H69AR growth 86K, Lung fibro prol, HUVEC inhibit, Phagocytosis inh)
Cc1noc(C)c1CSc1nc2sc(C)c(C)c2c(=O)n1-c1ccccc1	none
O=CNCC(=O)NCCc1ccc(Cl)cc1	none
Cc1cc2nnc(SCC(=O)NCc3cccs3)n2c2ccccc12	H69AR growth 86K 24.5
CC(=O)N(Cc1ccc(F)cc1)C1=C(NCc2ccccc2)C(=O)c2ccccc2C1=O	H69AR growth 86K 3.5, bCat KO growth 1.4, Lung fibro prol 2.6, HCT116 PTEN-null 1.2, HUVEC inhibit 3.4 (no result: Phagocytosis inh)
O=c1cc(C23CC4CC(CC(C4)C2)C3)[nH][nH]1	none
CCc1cccc(NC(=O)CS(=O)Cc2nc(-c3ccc(C)cc3)oc2C)c1 (centres undefined)	none
Cc1c(Cl)cnc(NC(=O)CSc2nncs2)c1Cl	none (no result: H69AR growth 86K, Lung fibro prol, HUVEC inhibit)
Cc1ccc(Cl)cc1N1CCN(Cc2nc3ccsc3c(=O)[nH]2)CC1	none (no result: H69AR growth 86K, Lung fibro prol, HUVEC inhibit)
CCc1cc2c(=O)[nH]c(-c3ccccn3)nc2s1	bCat KO growth 2.5, HCT116 PTEN-null 2.3 (no result: H69AR growth 86K, Lung fibro prol, HUVEC inhibit)
Nc1nc2ccc(S(=O)(=O)N3CCCCC3)cc2s1	H69AR growth 86K 0.7, Lung fibro prol 47
CC1CCc2sc(C(=O)N/N=C/c3ccc([N+](=O)[O-])cc3)cc2C1 (centres undefined)	none (no result: H69AR growth 86K, Lung fibro prol, HUVEC inhibit)
CC(=O)N(Cc1ccccc1)c1ccc(C(=O)O)cc1	none
N#CC1=C(N)Oc2ccc3ccc(O)cc3c2C1c1ccsc1 (centres undefined)	none (no result: H69AR growth 86K, Lung fibro prol, HUVEC inhibit)
